Assay outcomes from PubChem.
Diaph inh CS = diaphorase inhibitors and chemical oxidizers, primary screen, counter-screen for diaphorase-coupled primary assays, biochemical, uHTS, resorufin fluorescence; inhibition, % at 20 µM; 190,000 tested, 0.69% active; diaphorase resazurin-to-resorufin fluorescence, NADH, 16 min; bacterial (C. kluyveri) enzyme, not human; AID 1217, 2008;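 active = primary screen inhibition at 20 µM above a set limit, cut at about 50% in these data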;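 note: plate controls were DMSO with full reaction for no effect and wells lacking NADH for full effect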
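Assay system: diaphorase enzyme from Clostridium kluyveri; Input: enzyme working solution with 0.14 U/mL diaphorase; Timing: 16 min at room temperature; Technique: resorufin fluorescence, excitation 544 nm, emission 590 nm; Benchmarks: positive control minus NADH, DMSO neutral control.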
G6PDH counter = L. mesenteroides G6PDH inhibitors, counter-screen for G6PDH-coupled screening assays, biochemical, Leuconostoc mesenteroides enzyme | glucose-6-phosphate dehydrogenase [Leuconostoc mesenteroides] | Purified L. mesenteroides G6PDH, diaphorase/resazurin coupled fluorescence, 45 min | inhibition, % at 5 µM | 200,000 tested, 0.12% active
WT yeast gro inh = growth inhibition of WT strain, primary screen, mitochondrial fusion inhibitor project, WT and mutant strains, chemical genetic; mitochondrial fusion phenotypic screen; 190,000 tested, 2.1% active; inhibition, % at 10 µM; in the data active = inhibition above about 58%; tested in S. cerevisiae
Diaph act CS = compounds boosting diaphorase resazurin reduction – biochemical, uHTS, resorufin fluorescence, counter-screen for diaphorase-coupled primary assays, primary screen; Diaphorase/resazurin coupled assay, 16 min; active compounds read high; 1 = vehicle wells, 0 = NADH-free wells; activation factor at 20 µM; 190,000 tested, 0.005% active; AID 1229, 2008;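 active = diaphorase activity raised at least twofold by the compound at 20 µM; inactive = activation factor below 2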
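Material: purified diaphorase enzyme from Clostridium kluyveri / Medium: HEPES pH 7.4 buffer with MgCl2 and Tween 20 / Schedule: enzyme reaction of 16 min at room temperature / Measured by: resorufin fluorescence, excitation 544 nm, emission 590 nm / Evaluation: rise in resorufin formation, marking diaphorase activation or chemical reduction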
L major viab = Leishmania major promastigote growth inhibition, primary screen. Leishmania major promastigotes, resazurin fluorescence viability. inhibition, % at 10 µM. 200,000 tested, 9% active;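 note: promastigotes grown with compound for 44 hours at 28 °C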
The depositor's hits bear a star; . = not tested or not shown. Shown are actives, neighbours in structure and some others; about 11% of the full set was active somewhere. Cut-off read from the data, not from the text of the source, unless noted: active = inhibition above about 50%; inactive = the rest.

SMILES	Diaph inh CS	G6PDH counter	WT yeast gro inh	Diaph act CS	L major viab
C=CCn1c(=O)/c(=C2/Sc3ccccc3N2CC)s/c1=C1/C(=O)NN=C1C	.	2	-7	.	97*
Cc1cc(C)cc(NC(=O)c2cccn2-c2ncc(C(F)(F)F)cc2Cl)c1	24	7	39	0.8	6
COc1ccc(N2CSC3=C(C#N)C(c4cccc(OC)c4OC)CC(=O)N3C2)cc1 (centres undefined)	45	33	19	0.6	8
Cc1cc(C)n(Cc2ccc(Cl)c(Cl)c2)c(=O)c1S(=O)(=O)c1ccccc1	14	-9	3	0.9	2
COc1ccc(C2=NN(C(=O)c3cccs3)C(c3ccccc3O)C2)cc1 (centres undefined)	12	9	85*	0.9	41
Cc1ccc(S(=O)(=O)c2cc3ccccc3oc2=Nc2ccc3c(c2)OCCO3)cc1	10	-6	47	0.9	98*
CCOC(=O)c1sc2nc3c(SCCC#N)cc(C(=O)c4cc(F)ccc4O)cn3c(=O)c2c1C	16	0	-4	0.8	63*
Cn1ncc(Cl)c1C(=O)NC(=S)Nc1sc2c(c1C#N)CCCCC2	12	5	0	0.9	-8
O=S(=O)(c1ccc(F)cc1)n1ccc(-c2cccc(OCc3ccc(Cl)cc3Cl)c2)n1	15	3	4	0.8	-5
COc1cccc(OCCNC(=O)CSc2ccc(C(F)(F)F)cc2[N+](=O)[O-])c1	21	1	0	0.8	-5
CCOc1cc(/C=N/NC(=O)c2cccnc2)ccc1OCC(=O)N1CCOCC1	13	-15	-16	0.9	-4
S=c1[nH]nc(-c2ccc3ccccc3n2)n1Cc1ccccc1	17	-1	6	0.8	41
S=c1[nH]nc(-c2ccccn2)n1/N=C/c1ccc(-c2ccccc2Br)o1	6	-4	27	0.9	-7
CCOC(=O)c1oc2ccc(CNCCO)c(Cl)c2c1C	6	4	-15	0.9	97*
Cc1ccc2oc(Nc3nc(-c4ccccc4)cc(=O)[nH]3)nc2c1	-26	3	-5	1.3	98*
Cc1ccc(NC(=O)N(C2CCCCC2)C(C)c2cccnc2)cc1C (centres undefined)	16	-1	3	0.8	83*
Cc1ccc2cc(C(c3nnnn3Cc3ccccc3)N3CCc4ccccc43)c(=O)[nH]c2c1 (centres undefined)	41	-3	-24	0.6	42
COc1ccccc1/C=C1\SC(=O)N(CCC(=O)NNC(=O)c2ccccc2Cl)C1=O	-10	9	-6	1.1	-3
Cc1cccc(C(=O)NNC(=O)c2ccccc2)c1	15	-1	-8	0.8	28
COc1cc(Br)cc(CN2CCN(C/C=C/c3ccccc3)CC2)c1O	21	9	29	0.8	88*
N#Cc1cnn2ccc(-c3ccc4c(c3)CCC4)nc12	4	-3	-10	1	23
Cc1ccc(/C(=N\O)c2oc3c(C)c4oc(=O)cc(C)c4cc3c2C)cc1	29	4	70*	0.7	49
Cc1ccccc1CNC1CCCCC1	1	6	-3	1	-8
CCOc1ccc(C2C(C(=O)Nc3ccccc3)=C(C)N=c3s/c(=C/c4cccc(OCC(=O)O)c4)c(=O)n32)cc1 (centres undefined)	21	21	2	0.8	-6
CC(C)SCCCCOc1ccc2ccccc2c1	10	5	31	0.9	72*
SMILES	Diaph inh CS	G6PDH counter	WT yeast gro inh	Diaph act CS	L major viab
Cc1ccc(-n2cc(CN(C)Cc3ncc[nH]3)c(-c3cccc(C)c3)n2)cc1	.	13	59*	.	83*
Cc1cccc(OCCCn2ccnc2)c1	13	1	-10	0.9	98*
O=C(Nc1cccnc1)C1CCCN(S(=O)(=O)c2cccc3nsnc23)C1 (centres undefined)	18	0	-8	0.8	-2
O=C(NC(=S)NCCCN1CCOCC1)c1cccc2ccccc12	5	4	-6	1	78*
C=C(C)C1CC=C(C)/C(=N/NC(=O)COc2ccccc2Cl)C1 (centres undefined)	29	3	58*	0.7	50
CC1(C)CC(=O)C2=C(C1)OC(N)=C(C#N)C2c1ccoc1 (centres undefined)	0	0	-3	1	0
CCCc1cc(C(=O)NNC(=S)NC(C)c2ccccc2)cs1 (centres undefined)	-7	0	6	1.1	-1
O=C(O)c1ccc(Cl)c(NC(=S)NC(=O)c2ccccc2[N+](=O)[O-])c1	13	3	-8	0.9	-3
COc1ccc2c(c1)CC/C(=C/c1cc(OC)c(OC)c(OC)c1)C2=O	12	6	2	0.9	40
CCN(CC)C(=O)CN(c1cc2c(cc1OC)oc1ccccc12)S(=O)(=O)c1ccc(C)cc1	20	5	-8	0.8	69*
COc1ccc(CCNC(=O)CSc2nc3cc(Cl)ccc3o2)cc1OC	6	-3	3	0.9	17
CN(C)CCNC(=O)Cc1c(C(=O)O)n(C)c2ccccc12	18	1	.	0.8	94*
CC1=C(C(=O)Nc2ccccc2)C(c2ccncc2)C(C#N)=C(SCC(=O)NC2CC2)N1 (centres undefined)	13	6	-8	0.9	73*
O=C(c1ccc(N2CCCCCC2)c([N+](=O)[O-])c1)N1CCc2ccccc21	8	-10	15	0.9	89*
CC(C)c1ccc(N(C(=O)C(F)(F)F)C(C(=O)NC2CCCCC2)c2ccncc2)cc1 (centres undefined)	12	4	-1	0.9	1
O=C(CSc1nc2ccccc2c(=O)n1-c1ccccc1)c1c[nH]c2ccccc12	10	9	-15	0.9	51*
CC(=O)Cc1nsc(NC(=O)c2ccc(-c3ccc(Cl)cc3Cl)o2)n1	-2	0	31	1	-1
Cc1ccc(CNC(=O)C(=O)NCC2OCCN2C(=O)c2ccc3c(c2)OCO3)cc1 (centres undefined)	7	8	5	0.9	2
CCCCOc1ccc(C(O)(CC)CCN2CCOCC2)cc1 (centres undefined)	8	0	-5	0.9	83*
COc1ccc(/C=C2/CCc3ccccc3C2=O)cc1CN1CCOCC1	23	-2	-5	0.8	82*
COc1ccc(-n2c(-c3ccc(Br)cc3)c[n+]3c2CCC3)cc1	1	-2	3	1	100*
CC(=O)C1=C(c2ccccc2)NC(=O)NC1c1ccccc1OCC(=O)NCc1ccccc1 (centres undefined)	2	6	-24	1	-2
Cc1ccc(N(C)C(=O)N2CCN(S(=O)(=O)c3c(C)cc(C)cc3C)CC2)cc1	13	5	10	0.9	98*
O=C1CCNc2cc3ccccc3cc21	66*	58*	8	0.3	15
OC(CSc1c(Cl)cccc1Cl)CN1CCN(c2ccccc2F)CC1 (centres undefined)	19	-19	66*	0.8	17
COc1cc(/C=C2\SC(=O)N(CCN)C2=O)ccc1OS(=O)(=O)c1cc(C)ccc1C	-76	1	59	1.8	100*
COc1ccccc1Nc1nc(-c2sc(NC(=O)C(C)(C)C)nc2C)cs1	7	2	-7	0.9	100*
